Measurements reported in publication PMC2868107 (Biochemistry, 2010).
Like-named read-outs stand apart in the source and are kept apart here. Where a SMILES comes first, the peptide text is derived from it. Where no end group is shown, it is not given here.

Tests used:
[1] = target: Neuropilin-1 (Homo sapiens) (UniProt O14786); assay: SPR; details: cited from earlier work
neuropilin-2 = target: T1, neuropilin-2 (Homo sapiens, UniProt O60462); assay: Sedimentation velocity analytical ultracentrifugation with neuropilin-2; format: binding
T1 sequence (O60462 276-595 limits assumed): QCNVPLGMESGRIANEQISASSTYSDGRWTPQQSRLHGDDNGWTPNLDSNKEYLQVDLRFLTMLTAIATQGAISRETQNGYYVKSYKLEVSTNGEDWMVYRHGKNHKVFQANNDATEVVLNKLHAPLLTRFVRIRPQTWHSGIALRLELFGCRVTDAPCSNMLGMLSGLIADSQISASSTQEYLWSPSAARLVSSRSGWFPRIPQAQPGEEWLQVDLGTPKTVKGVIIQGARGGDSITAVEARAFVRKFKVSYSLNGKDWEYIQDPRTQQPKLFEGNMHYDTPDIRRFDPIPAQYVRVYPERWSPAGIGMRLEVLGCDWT
Procedure, shortened: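 Sedimentation velocity was run at 4°C and 40,000 rpm in 10 mM Tris pH 7.5, 150 mM NaCl, 1 mM sodium azide. Human neuropilin-2 b1b2 was held at 8 μM. The oxidised dimeric C-terminal Sema3F peptide was added at 2.5X molar excess. Absorbance was read at 280 nm. Sedimentation coefficient distributions (0.1–6 s) were fit to numerical Lamm equation solutions, using calculated buffer density, viscosity and partial specific volumes.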

neuropilin-1 [2] = target: T2, neuropilin-1 (Homo sapiens, UniProt O14786); format: binding
T2 sequence (O14786 273-586 limits assumed): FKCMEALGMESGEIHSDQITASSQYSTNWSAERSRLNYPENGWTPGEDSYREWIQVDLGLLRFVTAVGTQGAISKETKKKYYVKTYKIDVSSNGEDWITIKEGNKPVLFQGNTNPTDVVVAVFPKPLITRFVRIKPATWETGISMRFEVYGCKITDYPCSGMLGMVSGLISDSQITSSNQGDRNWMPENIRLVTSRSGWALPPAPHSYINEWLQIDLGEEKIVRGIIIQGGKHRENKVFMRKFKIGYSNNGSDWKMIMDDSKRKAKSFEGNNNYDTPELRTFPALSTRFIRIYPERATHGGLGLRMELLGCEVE

axon = details: cited from earlier work
neuropilin-1 [3] = details: cited from earlier work
[4] = target: T3, core ligand binding region (b1b2) of human neuropilin-2 (human, UniProt O60462 277-592); assay: AUC
T3 sequence (looked up): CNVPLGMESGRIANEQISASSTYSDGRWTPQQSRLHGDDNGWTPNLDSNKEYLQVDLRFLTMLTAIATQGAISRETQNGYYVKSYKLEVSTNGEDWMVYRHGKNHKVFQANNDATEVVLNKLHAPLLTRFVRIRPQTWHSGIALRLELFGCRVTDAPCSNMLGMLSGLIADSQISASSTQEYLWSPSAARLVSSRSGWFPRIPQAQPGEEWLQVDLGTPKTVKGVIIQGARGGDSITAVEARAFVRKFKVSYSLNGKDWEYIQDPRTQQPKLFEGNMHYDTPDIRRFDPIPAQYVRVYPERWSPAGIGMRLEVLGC

[5] = target: core ligand binding region (b1b2) of human neuropilin-1 (human) (UniProt O14786); assay: plate-based inhibition assay
[6] = target: core ligand binding region (b1b2) of human neuropilin-1 (human) (UniProt O14786); assay: plate-based inhibition assay; remark: listed apart in the source
furin = assay: Furin processing of Sema3F C-terminus; format: cell-based; details: C-terminal Hgh fusion, western blot
Procedure, shortened: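 The C-terminal neuropilin-binding region of human Sema3F (residues 605-785) was fused to human growth hormone. Cells were kept in α-MEM with 5% FBS, moved at 80% confluence to serum-free Hybridoma-SFM, and PEI-transfected with 1 μg DNA/mL at a 3:1 PEI:DNA ratio. Hosts were CHO, furin-deficient FD11, furin-overexpressing CHO, and COS-7 with or without furin inhibitors. Media were western-blotted with anti-Hgh polyclonal (1:10,000) and HRP anti-rabbit (1:20,000) antibodies, then chemiluminescence.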

core ligand binding region (b1b2) of human neuropilin-1 (human), sequence (O14786 22-923): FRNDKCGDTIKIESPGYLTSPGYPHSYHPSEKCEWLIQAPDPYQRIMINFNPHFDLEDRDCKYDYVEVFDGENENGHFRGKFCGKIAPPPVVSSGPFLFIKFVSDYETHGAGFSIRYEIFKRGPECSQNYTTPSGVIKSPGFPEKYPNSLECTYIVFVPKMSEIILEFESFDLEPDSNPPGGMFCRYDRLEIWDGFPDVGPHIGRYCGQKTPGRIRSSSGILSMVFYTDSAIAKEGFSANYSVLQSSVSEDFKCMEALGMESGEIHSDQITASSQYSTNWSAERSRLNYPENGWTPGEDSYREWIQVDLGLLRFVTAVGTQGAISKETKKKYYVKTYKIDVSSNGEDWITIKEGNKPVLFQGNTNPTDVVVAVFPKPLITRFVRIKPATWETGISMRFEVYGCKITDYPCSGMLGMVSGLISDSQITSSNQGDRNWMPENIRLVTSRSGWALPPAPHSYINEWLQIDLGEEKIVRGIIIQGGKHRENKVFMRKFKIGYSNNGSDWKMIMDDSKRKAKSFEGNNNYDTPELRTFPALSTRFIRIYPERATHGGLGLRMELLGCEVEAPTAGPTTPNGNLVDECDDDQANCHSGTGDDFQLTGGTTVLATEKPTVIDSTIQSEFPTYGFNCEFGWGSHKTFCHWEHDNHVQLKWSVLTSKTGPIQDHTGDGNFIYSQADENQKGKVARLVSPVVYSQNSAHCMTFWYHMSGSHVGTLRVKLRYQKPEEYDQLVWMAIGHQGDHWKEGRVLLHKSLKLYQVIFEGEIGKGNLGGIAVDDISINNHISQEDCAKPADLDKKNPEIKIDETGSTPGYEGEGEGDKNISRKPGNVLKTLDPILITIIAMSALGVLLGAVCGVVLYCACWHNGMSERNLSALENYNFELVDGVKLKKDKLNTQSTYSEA
Neuropilin-1 (Homo sapiens), sequence (O14786 22-923): as above

VEGF (from UniProt P15692)
Kd [1]: 2000 nM

GLIHQYCQGYWRHVPPSPREAPGAPRSPEPDQKKPRNRRHHPPDT (disulfide (positions not given here)) [C-Sema]
% of species, peak a (neuropilin-2; neuropilin-2 8 μM + C-Sema 2.5X molar excess, free C-Sema): 32% | c(M), peak a (neuropilin-2; neuropilin-2 8 μM + C-Sema 2.5X molar excess, free C-Sema (expected 10.7 kDa)): 11.1 ± 0.6 kDa | % of species, peak c (neuropilin-2; neuropilin-2 8 μM + C-Sema 2.5X molar excess, neuropilin-2 dimer): 4% | % of species, peak b (neuropilin-2; neuropilin-2 8 μM + C-Sema 2.5X molar excess, neuropilin-2 monomer): 58% | interaction with neuropilin-2 by sedimentation velocity (neuropilin-2; neuropilin-2 8 μM, peptide 2.5X molar excess): no significant interaction with neuropilin-2

CC(C)C[C@H](NC(=O)[C@H](Cc1c[nH]c2ccccc12)NC(=O)[C@@H](NC(=O)[C@H](C)N)[C@@H](C)O)C(=O)N1CCC[C@H]1C(=O)N1CCC[C@H]1C(=O)N[C@@H](CCCNC(=N)N)C(=O)O [ATWLPPR] (H-ATWLPPR-OH)
IC50 (neuropilin-1 [2]): 10500 ± 2000 nM

VEGF
effect on semaphorin mediated growth cone collapse (axon): directly antagonize semaphorin mediated growth cone collapse | increase in apparent affinity of VEGF with four fold higher neuropilin density (neuropilin-1 [3]): twenty

GLIHQYCQGYWRHVPPSPREAPGAPRSPEPQDQKKPRNRR (also: disulfide-linked dimer (interchain disulfide))
stoichiometry N [4]: 1 neuropilin-2:C-furSema | IC50 [5]: 46 nM | IC50 [6]: 45 nM

B1: Neuropilin-2: core ligand binding region (b1b2) of human neuropilin-2 (protein)
chain: CNVPLGMESGRIANEQISASSTYSDGRWTPQQSRLHGDDNGWTPNLDSNKEYLQVDLRFLTMLTAIATQGAISRETQNGYYVKSYKLEVSTNGEDWMVYRHGKNHKVFQANNDATEVVLNKLHAPLLTRFVRIRPQTWHSGIALRLELFGCRVTDAPCSNMLGMLSGLIADSQISASSTQEYLWSPSAARLVSSRSGWFPRIPQAQPGEEWLQVDLGTPKTVKGVIIQGARGGDSITAVEARAFVRKFKVSYSLNGKDWEYIQDPRTQQPKLFEGNMHYDTPDIRRFDPIPAQYVRVYPERWSPAGIGMRLEVLGC
% of species, peak b (neuropilin-2; neuropilin-2 alone, 8 μM, dimer): 3% | c(M), peak b (neuropilin-2; neuropilin-2 alone, 8 μM, dimer (expected 76.8 kDa)): 74.3 ± 3.0 kDa | s20,w, peak b (neuropilin-2; neuropilin-2 alone, 8 μM, dimer, 4°C, 10 mM Tris pH 7.5, 150 mM NaCl): 4.73 S | % of species, peak a (neuropilin-2; neuropilin-2 alone, 8 μM, monomer): 97% | c(M), peak a (neuropilin-2; neuropilin-2 alone, 8 μM, monomer (expected 38.4 kDa)): 37.9 ± 1.9 kDa | c(M), peak a (neuropilin-2; neuropilin-2 alone, 8 μM, monomer (expected 38.4 kDa), listed as neuropilin-2): 37.9 kDa | s20,w, peak a (neuropilin-2; neuropilin-2 alone, 8 μM, monomer, 4°C, 10 mM Tris pH 7.5, 150 mM NaCl): 3.03 S

B2: Sema3F (Ig-basic): C-terminal neuropilin binding region of human Sema3F (residues 605-785) with C-terminal human growth hormone fusion (protein)
chain: ANKNAVESVQYGVAGSAAFLECQPRSPQATVKWLFQRDPGDRRREIRAEDRFLRTEQGLLLRALQLSDRGLYSCTATENNFKHVVTRVQLHVLGRDAVHAALFPPLSMSAPPPPGAGPPTPPYQELAQLLAQPEVGLIHQYCQGYWRHVPPSPREAPGAPRSPEPQDQKKPRNRR
modifications: left off: Human Growth Hormone (Hgh), N-terminal, kept
processing state of Sema3F (furin; CHO cells overexpressing furin): only the processed form | processing state of Sema3F (furin; COS-7 cells, no furin inhibitor): nearly completely processed | proteolytic processing of Sema3F (fraction processed) (furin; Cos7 cells, no furin inhibitor): > 95% | processing state of Sema3F (furin; FD11 CHO cells lacking furin activity): solely the unprocessed form | processing state of Sema3F (furin; wild-type CHO cells): a mixture of processed and unprocessed forms
